Source: ChEMBL document CHEMBL4311989, “Anti-hepatitis-C virus activity and QSAR study of certain thiazolidinone and thiazolotriazine derivatives as potential NS5B polymerase inhibitors” (Eur J Med Chem, 2019)

Tests used:
Hepatitis C virus = assay: Antiviral activity against HCV genotype 1a infected in human Huh7.5 cells assessed as reduction in viral replication by measuring HCV core antigen level by ELISA; format: functional, organism-based, Hepacivirus hominis; conditions: subtype 1a
Procedure, shortened: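 HCV GT1a replication in Huh-7.5 human hepatoma cells; HCV core protein quantified by core antigen ELISA per kit instructions. EC50 taken as concentration reducing HCV replication by 50%, with VCH-759 as reference.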

[1] = target: RNA-directed RNA polymerase (Hepacivirus hominis, UniProt O39930); assay: Inhibition of recombinant HCV genotype 1a NS5B polymerase coincubated with HCV international ribosome entry site template sequence containing nucleotide residues 21-371 of HCV 5'-untranslated Escherichia coli DNA polymerase I region incubated for 3 hrs by scintillation/luminescence counter method; design: species or system Hepatitis C virus subtype 1a
Procedure, shortened: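 Recombinant GT1a NS5B RdRp, […] (GenBank AF356827), used at 0.26 ug/well; VCH-759 as non-nucleoside positive control; IC50 determined.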

[2] = target: RNA-directed RNA polymerase (Hepacivirus hominis) (UniProt O39930); assay: Potency index, ratio of VCH-759 IC50 to compound IC50 for HCV genotype 1a recombinant NS5B polymerase coincubated with HCV international ribosome entry site template sequence containing nucleotide residues 21-371 of HCV 5'-untranslated Escherichia coli DNA polymerase I region; conditions: Hepatitis C virus subtype 1a
[3] = Cytotoxicity against human THLE2 cells assessed as reduction in cell viability incubated for 24 hrs by MTT assay; format: cell-based, THLE-2
Procedure, shortened: (§1)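 Transformed normal human cells (THLE-2 liver epithelial; RPTEC/TERT1 proximal tubular epithelial) exposed to compound; viability read by MTT reduction to formazan. CC50 defined as concentration reducing cell viability by 50%; VCH-759 run as reference.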

[4] = Cytotoxicity against human RPTEC/TERT1 cells assessed as reduction in cell viability incubated for 24 hrs by MTT assay; format: cell-based; procedure, shortened: as §1
[5] = Selectivity index, ratio of CC50 for human THLE2 cells to EC50 for HCV infected in human Huh7.5 cells; format: toxicity, cell-based; conditions: THLE2 cells (CC50) and HCV-infected Huh7.5 cells (EC50)
Procedure, shortened: (§2)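 SI computed as CC50 on THLE-2 or RPTEC/TERT1 (MTT viability) divided by EC50 from HCV-infected Huh7.5 cells (core antigen ELISA).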

[6] = Selectivity index, ratio of CC50 for human RPTEC/TERT1 cells to EC50 for HCV infected in human Huh7.5 cells; format: toxicity, cell-based; conditions: read-out: Ratio CC50/EC50; procedure, shortened: as §2

Structure (SMILES) | EC50 (Hepatitis C virus) [µM] | IC50 [1] [µM] | also measured
COc1ccc(N2CN=c3s/c(=C/c4ccccc4)c(=O)n3C2)cc1 | 10.8 | 0.75 | 
COc1ccc(N2CN=c3s/c(=C/c4ccc(Cl)cc4)c(=O)n3C2)cc1 | 10.3 | 3.53 | 
O=C(CN1C(=O)S/C(=C\c2ccccc2)C1=O)Nc1ccccc1 | 19.6 | 4.8 | 
COc1ccc(/C=c2/sc3n(c2=O)CN(c2ccc(Cl)cc2)CN=3)cc1 | 24.3 | 0.99 | 
COc1ccc(/C=c2/sc3n(c2=O)CN(c2ccccc2)CN=3)cc1 | 12.6 | 0.2 | 
O=c1/c(=C\c2ccc(F)cc2)sc2n1CN(c1ccc(Cl)cc1)CN=2 | 6.58 | 0.2 | 
N=C1S/C(=C\c2ccccc2)C(=O)N1c1ccccc1 | 11.1 | 0.58 | 
COc1ccc(/C=C2\SC(=O)N(CC(=O)Nc3ccccc3)C2=O)cc1 | 11.6 | 0.25 | 
COc1ccc(NC(=O)CN2C(=O)S/C(=C\c3ccc(F)cc3)C2=O)cc1 | 10.8 | 0.39 | 
COc1ccc(NC(=O)CN2C(=O)S/C(=C\c3ccc(Cl)cc3)C2=O)cc1 | 43.9 | 0.37 | 
O=c1/c(=C\c2ccc(Cl)cc2Cl)sc2n1CN(c1ccc(Cl)cc1)CN=2 | 9.5 | 0.54 | 
COc1ccc(/C=C2\SC(=O)N(CC(=O)Nc3ccc(OC)cc3)C2=O)cc1 | 19.6 | 0.78 | 
CC1CCC(C(=O)N(c2cc(-c3ccccc3)sc2C(=O)O)C2CCC(O)CC2)CC1 (configuration not stated) [VCH-759] | 5.29 | 0.14 | CC50 at 24 h [3]: 61.8 µM; CC50 at 24 h [4]: 81.3 µM; selectivity ratio [5]: 11.7; selectivity ratio [6]: 15.4
COc1ccc(N2CN=c3s/c(=C/c4ccc(F)cc4)c(=O)n3C2)cc1 | 40.1 | 0.07 | Ratio IC50 [2]: 1 to 2
COc1ccc(/C=C2\SC(=O)N(CC(=O)Nc3ccc(Cl)cc3)C2=O)cc1 | 7.93 | 0.28 | 
COc1ccc(/C=c2/sc3n(c2=O)CN(c2ccc(OC)cc2)CN=3)cc1 | 9.54 | 0.54 | 
O=c1/c(=C\c2ccccc2Cl)sc2n1CN(c1ccccc1)CN=2 | 30.7 | 0.43 | 
O=c1/c(=C\c2ccc(Cl)cc2Cl)sc2n1CN(c1ccccc1)CN=2 | 14.5 | 1.37 | 
COc1ccc(NC(=O)CN2C(=O)S/C(=C\c3ccccc3Cl)C2=O)cc1 | 11 | 1.2 | 
O=c1/c(=C\c2ccc(Cl)cc2)sc2n1CN(c1ccccc1)CN=2 | 10.9 | 0.12 | Ratio IC50 [2]: 1 to 2

More lines, main results first:

EC50 (Hepatitis C virus) [µM] | IC50 [1] [µM] | Structure (SMILES) | also measured
6.47 | 2.99 | O=C(CN1C(=O)S/C(=C\c2ccccc2Cl)C1=O)Nc1ccc(Cl)cc1 | 
18.7 | 2.2 | O=c1/c(=C\c2ccc(F)cc2)sc2n1CN(c1ccccc1)CN=2 | 
13.5 | 1.26 | COc1ccc(N2CN=c3s/c(=C/c4ccccc4Cl)c(=O)n3C2)cc1 | 
19.3 | 0.49 | O=c1/c(=C\c2ccccc2)sc2n1CN(c1ccc(Cl)cc1)CN=2 | 
8.4 | 0.14 | O=C(CN1C(=O)S/C(=C\c2ccc(F)cc2)C1=O)Nc1ccccc1 | 
16.9 | 0.1 | O=C(CN1C(=O)S/C(=C\c2ccc(F)cc2)C1=O)Nc1ccc(Cl)cc1 | Ratio IC50 [2]: 1 to 2
10.8 | 1.82 | O=c1/c(=C\c2ccc(Cl)cc2)sc2n1CN(c1ccc(Cl)cc1)CN=2 | 
10.6 | 0.45 | COc1ccc(NC(=O)CN2C(=O)S/C(=C\c3ccccc3)C2=O)cc1 | 
8.98 | 0.76 | O=C(C/N=C1/S/C(=C\c2ccccc2)C(=O)N1c1ccccc1)Nc1ccccc1 | 
7.8 | 0.21 | O=C(CN1C(=O)S/C(=C\c2ccc(Cl)cc2)C1=O)Nc1ccc(Cl)cc1 | 
13.8 | 0.09 | O=c1/c(=C\c2ccccc2Cl)sc2n1CN(c1ccc(Cl)cc1)CN=2 | Ratio IC50 [2]: 1 to 2
10.8 | 0.44 | O=C(CN1C(=O)S/C(=C\c2ccc(Cl)cc2Cl)C1=O)Nc1ccccc1 | 
3.8 | 0.035 | O=C(CN1C(=O)S/C(=C\c2ccccc2Cl)C1=O)Nc1ccccc1 | CC50 at 24 h [3]: 103 µM; CC50 at 24 h [4]: 161 µM; selectivity ratio [5]: 27; selectivity ratio [6]: 42.5; Ratio IC50 [2]: 4
44 | 5.12 | O=C(CN1C(=O)S/C(=C\c2ccc(Cl)cc2Cl)C1=O)Nc1ccc(Cl)cc1 | 
43.9 | 0.32 | COc1ccc(NC(=O)CN2C(=O)S/C(=C\c3ccc(Cl)cc3Cl)C2=O)cc1 | 
16.7 | 0.14 | O=C(CN1C(=O)S/C(=C\c2ccccc2)C1=O)Nc1ccc(Cl)cc1 | 
11.1 | 0.085 | O=C(CN1C(=O)S/C(=C\c2ccc(Cl)cc2)C1=O)Nc1ccccc1 | Ratio IC50 [2]: 1 to 2
13.2 | 0.22 | COc1ccc(N2CN=c3s/c(=C/c4ccc(Cl)cc4Cl)c(=O)n3C2)cc1 | 
13.3 | 0.62 | O=c1/c(=C\c2ccccc2)sc2n1CN(c1ccccc1)CN=2 | 
